Test results as given in ChEMBL document CHEMBL1135962, “The first synthesis and antifungal activities of 9-methoxystrobilurin-type beta-substituted beta-methoxyacrylate” (2002).
Active and inactive are the calls of the source. No cut-off for these calls is given here.

Key:
Aspergillus fumigatus [1] = assay: Compound was evaluated for antifungal activity against Aspergillus fumigatum R-1301 as diameter of inhibition zone at a concentration 10 ug/disk; type: functional
Procedure, shortened: (§1)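 Disk-diffusion assay against the fungal strain named in the line. Inhibition-zone diameter was measured after 48 h incubation and is the mean of two samples. Scoring codes used: not effective, slightly effective, incomplete inhibition.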

Candida albicans [2] = assay: Compound was evaluated for antifungal activity against Candida albicans IFO 1594 as diameter of inhibition zone at a concentration 10 ug/disk and showed incomplete inhibition; type: functional; procedure, shortened: as §1
Penicillium citrinum [3] = assay: Compound was evaluated for antifungal activity against penicillium ctrinum R-3703 as diameter of inhibition zone at a concentration 10 ug/disk; type: functional; procedure, shortened: as §1
Saccharomyces cerevisiae [4] = assay: Compound was evaluated for antifungal activity against Saccharomyces cerevisiae IAM 4861 as diameter of inhibition zone at a concentration 10 ug/disk and showed incomplete inhibition; type: functional; procedure, shortened: as §1
Aspergillus fumigatus [5] = assay: Compound was evaluated for antifungal activity against Aspergillus fumigatum R-1301 as diameter of inhibition zone at a concentration 0.1 ug/disk; NE means not effective; type: functional, organism-based; procedure, shortened: as §1
Aspergillus fumigatus [6] = assay: Compound was evaluated for antifungal activity against Aspergillus fumigatum R-1301 as diameter of inhibition zone at a concentration 1 ug/disk; type: functional; procedure, shortened: as §1
Candida albicans [7] = assay: Compound was evaluated for antifungal activity against Candida albicans IFO 1594 as diameter of inhibition zone at a concentration 0.1 ug/disk; NE means not effective; type: functional, organism-based; procedure, shortened: as §1
Candida albicans [8] = assay: Compound was evaluated for antifungal activity against Candida albicans IFO 1594 as diameter of inhibition zone at a concentration 1 ug/disk; NE means not effective; type: functional, organism-based; procedure, shortened: as §1
Fusarium solani [9] = assay: Compound was evaluated for antifungal activity against Fusarium solani R-2800 as diameter of inhibition zone at a concentration 0.1 ug/disk; NE means not effective; type: functional, organism-based; procedure, shortened: as §1
Fusarium solani [10] = assay: Compound was evaluated for antifungal activity against Fusarium solani R-2800 as diameter of inhibition zone at a concentration 1 ug/disk; NE means not effective; type: functional, organism-based; procedure, shortened: as §1
Fusarium solani [11] = assay: Compound was evaluated for antifungal activity against Fusarium solani R-2800 as diameter of inhibition zone at a concentration 10 ug/disk; NE means not effective; type: functional, organism-based; procedure, shortened: as §1
Penicillium citrinum [12] = assay: Compound was evaluated for antifungal activity against penicillium ctrinum R-3703 as diameter of inhibition zone at a concentration 0.1 ug/disk; NE means not effective; type: functional, organism-based; procedure, shortened: as §1
Penicillium citrinum [13] = assay: Compound was evaluated for antifungal activity against penicillium ctrinum R-3703 as diameter of inhibition zone at a concentration 1 ug/disk; type: functional; procedure, shortened: as §1
Saccharomyces cerevisiae [14] = assay: Compound was evaluated for antifungal activity against Saccharomyces cerevisiae IAM 4861 as diameter of inhibition zone at a concentration 0.1 ug/disk; NE means not effective; type: functional, organism-based; procedure, shortened: as §1
Saccharomyces cerevisiae [15] = assay: Compound was evaluated for antifungal activity against Saccharomyces cerevisiae IAM 4861 as diameter of inhibition zone at a concentration 1 ug/disk and showed incomplete inhibition; type: functional; procedure, shortened: as §1
Candida albicans [16] = assay: Compound was evaluated for antifungal activity against Candida albicans IFO 1594 as diameter of inhibition zone at a concentration 10 ug/disk; SE means slightly effective; type: functional, organism-based; procedure, shortened: as §1
Aspergillus fumigatus [17] = assay: Compound was evaluated for antifungal activity against Aspergillus fumigatum R-1301 as diameter of inhibition zone at a concentration 1 ug/disk; NE means not effective; type: functional, organism-based; procedure, shortened: as §1
Aspergillus fumigatus [18] = assay: Compound was evaluated for antifungal activity against Aspergillus fumigatum R-1301 as diameter of inhibition zone at a concentration 10 ug/disk; NE means not effective; type: functional, organism-based; procedure, shortened: as §1
Candida albicans [19] = assay: Compound was evaluated for antifungal activity against Candida albicans IFO 1594 as diameter of inhibition zone at a concentration 10 ug/disk; NE means not effective; type: functional, organism-based; procedure, shortened: as §1
Penicillium citrinum [20] = assay: Compound was evaluated for antifungal activity against penicillium ctrinum R-3703 as diameter of inhibition zone at a concentration 10 ug/disk; NE means not effective; type: functional, organism-based; procedure, shortened: as §1
Penicillium citrinum [21] = assay: Compound was evaluated for antifungal activity against penicillium ctrinum R-3703 as diameter of inhibition zone at a concentration 1 ug/disk; NE means not effective; type: functional, organism-based; procedure, shortened: as §1
Saccharomyces cerevisiae [22] = assay: Compound was evaluated for antifungal activity against Saccharomyces cerevisiae IAM 4861 as diameter of inhibition zone at a concentration 10 ug/disk; SE means slightly effective; type: functional, organism-based; procedure, shortened: as §1
Saccharomyces cerevisiae [23] = assay: Compound was evaluated for antifungal activity against Saccharomyces cerevisiae IAM 4861 as diameter of inhibition zone at a concentration 1 ug/disk; NE means not effective; type: functional, organism-based; procedure, shortened: as §1
Penicillium citrinum [24] = assay: Compound was evaluated for antifungal activity against penicillium ctrinum R-3703 as diameter of inhibition zone at a concentration 1 ug/disk; SE means slightly effective; type: functional, organism-based; procedure, shortened: as §1
Candida albicans [25] = assay: Compound was evaluated for antifungal activity against Candida albicans IFO 1594 as diameter of inhibition zone at a concentration 10 ug/disk; type: functional, organism-based
Procedure, shortened: (§2)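 Disk-diffusion assay against the listed yeast strains (C. albicans IFO 1594; S. cerevisiae IAM 4861). Inhibition-zone diameter read after 48 hr incubation, reported as the mean of two samples. Activity scored as not effective, slightly effective, or incomplete inhibition where applicable.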

Saccharomyces cerevisiae [26] = assay: Compound was evaluated for antifungal activity against Saccharomyces cerevisiae IAM 4861 as diameter of inhibition zone at a concentration 10 ug/disk; type: functional, organism-based; procedure, shortened: as §2

Compound | Inhibition zone (Aspergillus fumigatus [1]) [mm] | Inhibition zone (Candida albicans [2]) [mm] | Inhibition zone (Penicillium citrinum [3]) [mm] | Inhibition zone (Saccharomyces cerevisiae [4]) [mm] | Inhibition zone (Aspergillus fumigatus [5]) | Inhibition zone (Candida albicans [7]) | Inhibition zone (Candida albicans [8]) | Inhibition zone (Fusarium solani [9]) | Inhibition zone (Fusarium solani [10]) | Inhibition zone (Fusarium solani [11]) | Inhibition zone (Penicillium citrinum [12]) | Inhibition zone (Saccharomyces cerevisiae [14]) | Inhibition zone (Saccharomyces cerevisiae [15]) [mm] | Inhibition zone (Aspergillus fumigatus [17]) | other results
COC(=O)/C=C(/OC)[C@H](C)[C@H](/C=C/c1ccccc1)OC (racemic) | 23 | 14 | 26 | 39 |  |  |  |  |  |  |  |  |  |  | 
COC(=O)C=C(OC)/C(C)=C(\C=C\c1ccc(OC)c(OC)c1)OC | 12 |  | 33 | 18 | inactive | inactive | inactive | inactive | inactive | inactive | inactive | inactive | 12 |  | Inhibition zone (Aspergillus fumigatus [6]): 8 mm; Inhibition zone (Penicillium citrinum [13]): 18 mm; Inhibition zone (Candida albicans [16]): Slightly effective
COC(=O)\C=C(OC)/C(C)=C(\C=C\c1cccc2ccccc12)OC |  |  |  |  | inactive | inactive | inactive | inactive | inactive | inactive | inactive | inactive |  | inactive | Inhibition zone (Aspergillus fumigatus [18]): inactive; Inhibition zone (Candida albicans [19]): inactive; Inhibition zone (Penicillium citrinum [20]): inactive; Inhibition zone (Penicillium citrinum [21]): inactive; Inhibition zone (Saccharomyces cerevisiae [22]): Slightly effective; Inhibition zone (Saccharomyces cerevisiae [23]): inactive
COC(=O)/C=C(/OC)[C@H](C)[C@H](/C=C/c1ccccc1)OC [listing 1 of 2 here] |  |  |  |  | inactive | inactive | inactive | inactive | inactive | inactive | inactive | inactive |  | inactive | Inhibition zone (Penicillium citrinum [24]): Slightly effective
NYSTATIN | 16 |  | 10 |  |  |  |  |  |  | inactive |  |  |  |  | Inhibition zone (Candida albicans [25]): 16 mm; Inhibition zone (Saccharomyces cerevisiae [26]): 18 mm
COC(=O)/C=C(/OC)[C@H](C)[C@H](/C=C/c1ccccc1)OC [listing 2 of 2 here] |  | 20 | 28 | 43 |  |  |  |  |  |  |  |  | 25 |  | 
